Measurements as given in ChEMBL document CHEMBL2203171, “The use of small molecule probes to study spatially separated stimulus-induced signaling pathways” (Bioorg Med Chem Lett, 2012).
The source made the active and inactive calls. The calls are words filed in the database; no cut-off is given here.

Columns and labels:
Type in all cases: cell-based
[1] = target: T1, Toll-like receptor 9 (Mus musculus) (UniProt Q9EQU3); assay: Inhibition of MyD88 recruitment to TLR9 in C57BL/6 mouse BMDM cells assessed as inhibition of CpG-induced IkappaBalpha phosphorylation up to 90 mins by Western blot analysis
T1 sequence (whole entry): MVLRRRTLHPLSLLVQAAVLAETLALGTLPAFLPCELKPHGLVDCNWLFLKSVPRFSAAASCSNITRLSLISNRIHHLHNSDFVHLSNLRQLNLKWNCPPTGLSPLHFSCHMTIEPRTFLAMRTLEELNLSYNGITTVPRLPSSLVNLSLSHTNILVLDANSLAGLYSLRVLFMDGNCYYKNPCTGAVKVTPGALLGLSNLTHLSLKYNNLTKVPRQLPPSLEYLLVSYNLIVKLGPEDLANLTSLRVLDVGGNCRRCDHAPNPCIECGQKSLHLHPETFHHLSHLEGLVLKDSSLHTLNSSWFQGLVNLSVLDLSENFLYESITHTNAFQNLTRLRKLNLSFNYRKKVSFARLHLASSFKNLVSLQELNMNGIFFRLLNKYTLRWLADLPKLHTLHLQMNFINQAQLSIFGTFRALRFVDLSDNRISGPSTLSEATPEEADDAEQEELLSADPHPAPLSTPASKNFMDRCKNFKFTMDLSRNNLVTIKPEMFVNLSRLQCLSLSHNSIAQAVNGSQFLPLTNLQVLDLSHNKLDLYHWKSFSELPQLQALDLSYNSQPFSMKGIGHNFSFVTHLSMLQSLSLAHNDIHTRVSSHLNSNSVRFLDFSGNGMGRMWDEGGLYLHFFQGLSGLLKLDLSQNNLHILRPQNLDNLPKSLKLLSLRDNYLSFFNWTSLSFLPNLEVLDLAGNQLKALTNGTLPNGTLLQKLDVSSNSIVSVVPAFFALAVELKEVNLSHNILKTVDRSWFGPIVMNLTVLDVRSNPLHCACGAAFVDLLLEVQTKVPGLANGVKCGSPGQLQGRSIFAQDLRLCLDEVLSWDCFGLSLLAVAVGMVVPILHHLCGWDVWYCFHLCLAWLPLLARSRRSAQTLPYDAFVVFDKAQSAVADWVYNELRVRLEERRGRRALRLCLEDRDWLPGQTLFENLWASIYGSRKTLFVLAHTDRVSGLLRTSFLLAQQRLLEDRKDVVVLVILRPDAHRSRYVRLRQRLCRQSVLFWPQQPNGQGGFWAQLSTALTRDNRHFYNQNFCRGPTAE
Procedure, shortened: (§1)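 Bone marrow macrophages from C57BL/6 mice, grown in 70% growth medium (DMEM, 10% FBS) plus 30% L929-conditioned medium and given fresh medium 12-14 h before stimulation. Stimuli: IL-1 40 ng/ml, HKSA ~10^8 cfu/ml, pI:pC 50 μg/ml or CpG 10 μg/ml, ± compound at 10 μM (final) added from a 200x DMSO stock. IκBα and p38 profiled by immunoblot. Three independent experiments, quantitated and normalized.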

[2] = target: T1, Toll-like receptor 9 (Mus musculus); assay: Inhibition of MyD88 recruitment to TLR9 in C57BL/6 mouse BMDM cells assessed as inhibition of CpG-induced IkappaBalpha degradation up to 90 mins by Western blot analysis; procedure, shortened: as §1
[3] = target: T2, Toll-like receptor 3 (Mus musculus) (UniProt Q99MB1); assay: Inhibition of TRIF recruitment to TLR3 in C57BL/6 mouse BMDM cells assessed as inhibition of pI:pC-induced IkappaBalpha phosphorylation up to 90 mins by Western blot analysis; procedure, shortened: as §1
T2 sequence (whole entry): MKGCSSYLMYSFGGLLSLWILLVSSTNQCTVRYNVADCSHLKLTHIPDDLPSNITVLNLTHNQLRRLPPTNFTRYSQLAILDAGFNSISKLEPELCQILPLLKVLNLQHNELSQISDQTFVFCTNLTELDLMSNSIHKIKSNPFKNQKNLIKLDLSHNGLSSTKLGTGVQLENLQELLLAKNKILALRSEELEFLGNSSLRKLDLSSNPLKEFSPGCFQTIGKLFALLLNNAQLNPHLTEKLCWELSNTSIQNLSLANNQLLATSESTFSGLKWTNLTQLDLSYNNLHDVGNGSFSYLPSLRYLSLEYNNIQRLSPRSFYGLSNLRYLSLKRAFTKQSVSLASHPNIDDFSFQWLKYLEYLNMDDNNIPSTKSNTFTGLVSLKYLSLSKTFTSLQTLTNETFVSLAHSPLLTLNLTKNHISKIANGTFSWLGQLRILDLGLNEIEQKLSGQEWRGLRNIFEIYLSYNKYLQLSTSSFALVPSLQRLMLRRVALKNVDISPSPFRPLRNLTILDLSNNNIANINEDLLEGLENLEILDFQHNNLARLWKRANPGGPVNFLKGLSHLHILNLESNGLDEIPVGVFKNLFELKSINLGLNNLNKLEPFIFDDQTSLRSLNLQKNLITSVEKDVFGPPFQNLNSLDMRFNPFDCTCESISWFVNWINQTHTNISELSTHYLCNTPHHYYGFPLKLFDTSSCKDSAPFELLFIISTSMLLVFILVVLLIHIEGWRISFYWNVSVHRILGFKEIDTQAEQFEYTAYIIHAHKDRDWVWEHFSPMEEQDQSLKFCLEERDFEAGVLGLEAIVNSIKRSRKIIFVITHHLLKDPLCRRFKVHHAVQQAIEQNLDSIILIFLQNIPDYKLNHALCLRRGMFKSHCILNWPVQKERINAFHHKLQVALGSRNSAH

| inhibition [1] | inhibition [2] | inhibition [3] | Structure (SMILES) |
| --- | --- | --- | --- |
| Active | Active | Active | O=C(CCCCCN1C(=O)CCC1=O)Oc1ccc2cc(C(C(=O)NCc3ccccc3)N(C(=O)Cc3ccc4c(c3)OCO4)C3CC3)ccc2c1 (centres undefined) |
| Active | Active | Active | O=C(CCCCCCCC(=O)ON1C(=O)CCC1=O)Oc1ccc2cc(C(C(=O)NCc3ccccc3)N(C(=O)Cc3ccc4c(c3)OCO4)C3CC3)ccc2c1 (centres undefined) |
| Active | Active | Active | O=C(CCCCCN1C(=O)C=CC1=O)Oc1ccc2cc(C(C(=O)NCc3ccccc3)N(C(=O)Cc3ccc4c(c3)OCO4)C3CC3)ccc2c1 (centres undefined) |
